Calls of active or inactive are those of the source. The calls are words filed in the database; no cut-off is given here.
Key:
[1] = Cytotoxicity against human THP1 cells assessed as cell viability at 20 uM after 72 hrs by trypan blue dye exclusion assay; format: cell-based; conditions: THP-1 cells, read-out: Activity
Summary of the method: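 THP-1 cells were seeded at 2×10^5 cells/ml in triplicate and exposed to 20 µM for 72 h. Cells were then harvested, resuspended in 0.4% trypan blue, and percent viable cells counted on an automated cell counter chamber.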

[2] = tested on: THP-1; test: Antiinflammatory activity in human THP1 cells assessed as inhibition of PMA-induced MCP-1 secretion incubated for 2 hrs prior to PMA challenge measured after 72 hrs by ELISA; format: functional, cell-based
Summary of the method: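 THP-1 monocytes, 2×10^5/ml, received 5, 10 and 20 µM for 2 h before 100 nM PMA. Supernatant MCP-1 was measured by ELISA kit 72 h after PMA, with absorbance at 450 nm corrected at 570 nm and standard-curve quantitation. Percent inhibition is relative to control. IC50 is the predicted 50%-inhibition concentration, mean ± SD of three independent experiments.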

[3] = tested on: THP-1; test: Antiinflammatory activity in human THP1 cells assessed as inhibition of PMA-induced IL-8 secretion incubated for 2 hrs prior to PMA challenge measured after 48 hrs by ELISA; format: functional, cell-based
Summary of the method: (§1)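 Seeded at 2×10^5/ml, THP-1 cells were pretreated 2 h with 5, 10 and 20 µM, then stimulated with 100 nM PMA. Supernatants were taken after 48 h and assayed by ELISA kit, read at 450 nm corrected at 570 nm, and quantified against standard curves (pg/ml). Percent inhibition was calculated versus control. IC50 is the predicted 50%-inhibition concentration, mean ± SD of three independent experiments.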

[4] = tested on: THP-1; test: Antiinflammatory activity in human THP1 cells assessed as inhibition of PMA-induced TNF-alpha secretion incubated for 2 hrs prior to PMA challenge measured after 48 hrs by ELISA; format: functional, cell-based; summary of the method: as §1
[5] = tested on: THP-1; test: Antiinflammatory activity in human THP1 cells assessed as inhibition of PMA-induced CD-36 expression at 10 uM incubated for 2 hrs prior to PMA challenge measured after 36 hrs by RT-PCR analysis; format: functional, cell-based
Summary of the method: (§2)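 THP-1 monocytes (ATCC; RPMI 1640, 10% FBS, 37 °C, 5% CO2) pretreated 2 h, then 100 nM PMA for 36 h. Total RNA extracted in TRIzol, cDNA made, and LOX-1 and CD-36 transcripts measured by RT-PCR with gene-specific primers; GAPDH served as loading control.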

[6] = tested on: THP-1; test: Antiinflammatory activity in human THP1 cells assessed as inhibition of PMA-induced LOX-1 expression at 10 uM incubated for 2 hrs prior to PMA challenge measured after 36 hrs by RT-PCR analysis; format: functional, cell-based; summary of the method: as §2
[7] = tested on: THP-1; test: Antiinflammatory activity in human THP1 cells assessed as inhibition of PMA-induced increase in mitochondrial number at 10 uM incubated for 2 hrs prior to PMA challenge measured after 48 hrs by confocal microscopy; format: functional, cell-based
Summary of the method: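 Cells were treated in cover-glass-bottom dishes: 10 µM for 2 h, then 100 nM PMA. After 48 h they were stained 1 h with 200 nM MitoTracker CMXRos in HBSS and counterstained with DAPI. Confocal imaging used rhodamine and DAPI filters, with five fields of view, and gentle washes between steps.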

[8] = tested on: THP-1; test: Antiinflammatory activity in human THP1 cells assessed as inhibition of PMA-induced increase in cell size at 10 uM incubated for 2 hrs prior to PMA challenge measured after 48 hrs by light microscopy; format: functional, cell-based
Summary of the method: (§3)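 After 2 h pretreatment at 10 µM and 100 nM PMA for 48 h, THP-1 cultures had medium removed and were washed twice with warm DPBS. Phase-contrast light microscopy images were then used to assess adherence and monocyte/macrophage transformation.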

[9] = tested on: THP-1; test: Antiinflammatory activity in human THP1 cells assessed as inhibition of PMA-induced increase in cell adherence at 10 uM incubated for 2 hrs prior to PMA challenge measured after 48 hrs by light microscopy; format: functional, cell-based; summary of the method: as §3
[10] = biological target: Matrix metalloproteinase-9 (Homo sapiens) (UniProt P14780); test: Inhibition of MMP-9 in human THP1 cells assessed as inhibition of PMA-induced monocyte to macrophage transformation at 10 uM incubated for 2 hrs prior to PMA challenge measured after 48 hrs by gelation zymography; format: cell-based; conditions: THP-1
Sequence of Matrix metalloproteinase-9 (Homo sapiens) (P14780 whole entry): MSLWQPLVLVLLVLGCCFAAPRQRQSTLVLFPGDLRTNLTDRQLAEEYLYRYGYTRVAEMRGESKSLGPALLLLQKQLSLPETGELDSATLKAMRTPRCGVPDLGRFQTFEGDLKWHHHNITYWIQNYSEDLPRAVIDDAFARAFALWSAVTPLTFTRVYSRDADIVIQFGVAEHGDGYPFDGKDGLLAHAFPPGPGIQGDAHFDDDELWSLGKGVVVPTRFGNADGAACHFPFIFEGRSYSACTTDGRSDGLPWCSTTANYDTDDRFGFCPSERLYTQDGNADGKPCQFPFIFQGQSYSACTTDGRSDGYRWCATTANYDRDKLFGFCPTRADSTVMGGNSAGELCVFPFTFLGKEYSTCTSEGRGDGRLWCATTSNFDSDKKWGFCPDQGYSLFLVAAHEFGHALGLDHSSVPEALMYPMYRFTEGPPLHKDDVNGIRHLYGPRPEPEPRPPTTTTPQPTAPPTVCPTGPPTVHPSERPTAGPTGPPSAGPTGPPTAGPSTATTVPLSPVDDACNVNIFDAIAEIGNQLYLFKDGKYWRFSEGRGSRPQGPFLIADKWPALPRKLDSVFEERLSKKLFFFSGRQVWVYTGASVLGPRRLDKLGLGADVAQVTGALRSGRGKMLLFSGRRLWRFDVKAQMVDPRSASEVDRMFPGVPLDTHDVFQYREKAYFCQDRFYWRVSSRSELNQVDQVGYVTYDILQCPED
Summary of the method: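 THP-1 monocytes were pretreated 2 h at 10 µM, then stimulated with 100 nM PMA for 48 h. Conditioned medium was run without reducing agent on 10% SDS-PAGE containing 0.1% gelatin. Gels were renatured 30 min in 0.25% Triton X-100 and developed overnight at room temperature in Tris/CaCl2/Brij 35 buffer.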

Compound	IC50 [2] [µM]	IC50 [3] [µM]	IC50 [4] [µM]	inhibition [10]	viability at 72 h, 20 µM [1] [%]	inhibition [5]	inhibition [6]	inhibition [7]	inhibition [8]	inhibition [9]
CN1C(C(=O)Nc2ccccn2)=C(O)c2ccccc2S1(=O)=O [PIROXICAM]	–	–	> 20	–	–	–	–	–	–	–
CCOC1=C(/C(C)=N/OCC(=O)Nc2c(F)cccc2F)N(C)S(=O)(=O)c2ccccc21	> 20	> 20	> 20	–	92.3	–	–	–	–	–
CCOC1=C(/C(C)=N/OCC(=O)Nc2ccccc2)N(C)S(=O)(=O)c2ccccc21	> 20	> 20	> 20	–	93	–	–	–	–	–
C/C(=N\OCC(=O)Nc1ccc(F)c(Cl)c1)C1=C(O)c2ccccc2S(=O)(=O)N1C	> 20	> 20	> 20	–	95.1	–	–	–	–	–
CCOC1=C(/C(C)=N/OCC(=O)Nc2ccc(F)c(Cl)c2)N(C)S(=O)(=O)c2ccccc21	> 20	> 20	> 20	–	97.5	–	–	–	–	–
COc1cccc(NC(=O)CO/N=C(\C)C2=C(O)c3ccccc3S(=O)(=O)N2C)c1	> 20	> 20	> 20	–	92.5	–	–	–	–	–
CCOC1=C(/C(C)=N/OCC(=O)Nc2ccc(Cl)c(C(F)(F)F)c2)N(C)S(=O)(=O)c2ccccc21	> 20	> 20	> 20	–	90.2	–	–	–	–	–
CCOC1=C(/C(C)=N/OCC(=O)Nc2ccc(OC)cc2)N(C)S(=O)(=O)c2ccccc21	> 20	> 20	> 20	–	94.2	–	–	–	–	–
CCOC1=C(/C(C)=N/OCC(=O)Nc2cccc(OC)c2)N(C)S(=O)(=O)c2ccccc21	> 20	> 20	> 20	–	96.2	–	–	–	–	–

Second part, led by results:

IC50 [2] [µM]	IC50 [3] [µM]	IC50 [4] [µM]	inhibition [10]	Compound	viability at 72 h, 20 µM [1] [%]	inhibition [5]	inhibition [6]	inhibition [7]	inhibition [8]	inhibition [9]
> 20	> 20	> 20	–	C/C(=N\OCC(=O)Nc1ccccc1)C1=C(O)c2ccccc2S(=O)(=O)N1C	94.1	–	–	–	–	–
> 20	> 20	> 20	–	C/C(=N\OCC(=O)Nc1c(F)cccc1F)C1=C(O)c2ccccc2S(=O)(=O)N1C	92.2	–	–	–	–	–
> 20	> 20	> 20	–	CCOC1=C(/C(C)=N/OCC(=O)Nc2cccc(F)c2)N(C)S(=O)(=O)c2ccccc21	92	–	–	–	–	–
> 20	> 20	> 20	–	COc1ccc(NC(=O)CO/N=C(\C)C2=C(O)c3ccccc3S(=O)(=O)N2C)cc1	97.5	–	–	–	–	–
9.4	> 20	> 20	–	C/C(=N\OCC(=O)Nc1cccc(F)c1)C1=C(O)c2ccccc2S(=O)(=O)N1C	95.5	–	–	–	–	–
2.5	> 20	6	75%	C/C(=N\OCC(=O)Nc1ccc(Cl)c(C(F)(F)F)c1)C1=C(O)c2ccccc2S(=O)(=O)N1C	91.2	Active	Active	Active	Active	Active
5.7	16.7	> 20	–	CCOC1=C(/C(C)=N/OCC(=O)Nc2ccc(C(F)(F)F)cc2)N(C)S(=O)(=O)c2ccccc21	93	–	–	–	–	–
18.6	–	–	–	CCc1ccc(CCOc2ccc(CC3SC(=O)NC3=O)cc2)nc1 (stereo not drawn) [PIOGLITAZONE]	–	–	–	–	–	–
4	> 20	12.1	Active	C/C(=N\OCC(=O)Nc1ccc(C(F)(F)F)cc1)C1=C(O)c2ccccc2S(=O)(=O)N1C	93	Active	Active	Active	Active	Active
